Active and inactive are the calls of the source. The calls are words filed in the database; no cut-off is given here.
Columns and labels:
Plasmodium falciparum [1] = assay: Antiplasmodial activity against chloroquine resistant Plasmodium falciparum INDO infected in human erythrocytes assessed as inhibition of parasite growth incubated for 72 hrs by SYBR green I staining based fluorescence plate reader analysis; type: functional, organism-based; conditions: Erythrocyte
Summary of the method: (§1)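 Pf3D7 or PfINDO was cultured in O+ human erythrocytes at 37 °C under 5% O2/5% CO2/90% N2 and ring-synchronised with 5% sorbitol. Cultures were exposed to 0–100 μM in triplicate for 72 h, with final DMSO 0.4%. After SYBR Green I lysis buffer (1 h, dark, 37 °C), fluorescence was read at 485/530 nm. Chloroquine-well counts were subtracted as background, and IC50 was obtained by non-linear regression.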

Plasmodium falciparum [2] = assay: Antiplasmodial activity against chloroquine sensitive Plasmodium falciparum 3D7 infected in human erythrocytes assessed as inhibition of parasite growth incubated for 72 hrs by SYBR green I staining based fluorescence plate reader analysis; type: functional, organism-based; conditions: 3D7, Erythrocyte; summary of the method: as §1
Plasmodium falciparum [3] = assay: Antiplasmodial activity against chloroquine resistant ring-stage Plasmodium falciparum INDO infected in human erythrocytes assessed as inhibition of parasite growth incubated for 12 hrs; type: functional, organism-based; conditions: Erythrocyte
Summary of the method: (§2)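 PfINDO cultures were staged at 0–6 h (rings), 18–22 h (trophozoites), 30–34 h (early schizonts) and 40–44 h (late schizonts) post-invasion. Each was exposed to varying concentrations for 12 h, washed free of compound by centrifugation, and grown 48 h in drug-free medium. IC50 came from growth curves, with untreated culture as 100% and chloroquine-treated culture as 0% growth.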

Plasmodium falciparum [4] = assay: Antimalarial activity against chloroquine resistant late schizont Plasmodium falciparum INDO infected in human erythrocytes assessed as inhibition of parasite growth incubated for 12 hrs; type: functional, organism-based; conditions: Erythrocyte; summary of the method: as §2
Plasmodium falciparum [5] = assay: Antiplasmodial activity against chloroquine resistant ring stage Plasmodium falciparum INDO infected in human erythrocytes assessed as reduction in parasitemia at 2.25 uM incubated for 12 hrs by time-kill kinetics based FACS analysis relative to control; type: functional, Erythrocyte; set-up: scale not given: the % may be the effect or the level left
Summary of the method: (§3)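 PfINDO rings were exposed to 2.25 or 1.79 μM, with compound washed out by centrifugation at 12, 24, 36, 48 or 57 h. Cultures were then grown drug-free to a total of 96 h. Parasitemia at the end of the second cycle was counted by FACS on 10^5 cells.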

Plasmodium falciparum [6] = assay: Antiplasmodial activity against chloroquine resistant schizont stage Plasmodium falciparum INDO infected in human erythrocytes assessed as decrease in parasitemia at 5.62 uM incubated for 4 hrs by time-kill kinetics based FACS analysis; type: functional, organism-based; conditions: Erythrocyte
Summary of the method: (§4)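 PfINDO early schizonts (32–36 h post-invasion) and late schizonts (42–45 h post-invasion) were exposed to 5.62 or 4.30 μM for up to 16 h, washed at 4 h intervals, then cultured drug-free to a total of 96 h. Parasitemia was counted by FACS on 10^5 cells at the end of the second cycle; schizont rupture was checked microscopically.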

Plasmodium falciparum [7] = assay: Antiplasmodial activity against chloroquine resistant segmental schizont stage Plasmodium falciparum INDO infected in human erythrocytes assessed inhibition of rupture at 5.62 uM preincubated with compound for 8 hrs followed by media replacement without compound and measured after 48 hrs by SYBR Green staining based FACS analysis; type: functional, organism-based; conditions: Erythrocyte
Plasmodium falciparum [8] = assay: (§5) Antiplasmodial activity against artemisinin-resistant early ring stage Plasmodium falciparum Cam3.1R539T infected in human erythrocytes assessed as reduction in parasite growth at 10 times IC50 concentration preincubated for 6 hrs followed by media replacement without compound for 66 hrs and measured after 72 hrs by Giemsa-staining based analysis; type: functional, organism-based; conditions: Erythrocyte
Summary of the method: (§6)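 Ring-stage survival assay. PfCam3.1R539T or PfINDO rings (0–3 h post-invasion), 1% parasitemia, 2% haematocrit, were exposed to 10× IC50 for 6 h. Compound was removed by three PBS washes, then cultures were grown 66 h in fresh medium. At 72 h, stage progression was assessed on Giemsa smears and revival by SYBR Green I lysis. Triplicate biological samples.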

Plasmodium falciparum [9] = assay: as §5, with “chloroquine resistant” for “artemisinin-resistant”, “INDO” for “Cam3.1R539T”; type: functional, organism-based; conditions: Erythrocyte; summary of the method: as §6
Plasmodium falciparum [10] = assay: Synergistic antiplasmodial activity against multidrug-resistant Plasmodium falciparum Cam3.1R539T infected in human erythrocytes at 8 times IC50 concentration incubated for 72 hrs in presence of mefloquine by SYBR green I staining based fluorescence assay; type: functional, organism-based; conditions: Erythrocyte
Summary of the method: (§7)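 P. falciparum Cam3.1R539T in O+ human erythrocytes, 1% parasitemia, 2% haematocrit. 8× IC50 stocks of test compound and standard drug were mixed at molar ratios 4:1, 3:2, 2:3 and 1:4, then serially diluted two-fold. Plates were incubated 72 h at 37 °C and read by SYBR Green I lysis. Controls were 0.4% DMSO (100% growth) and 4 μM chloroquine (0% growth). ΣFIC = FICA + FICB; <1 synergistic, 1.0–2.0 additive, >2.0 antagonistic.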

[11] = Toxicity in mouse assessed as change in temperature at 100 mg/kg, po measured after 45 mins; type: organism-based; conditions: in vivo, 0.75 h
Summary of the method: (§8)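 Acute oral toxicity per OECD 423. Mice were fasted 4 h, given a single 100 mg/kg oral dose, and observed for 45 min for signs of acute toxicity, compared with untreated controls.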

[12] = Toxicity in mouse assessed as appetite loss at 100 mg/kg, po measured after 45 mins; type: organism-based; conditions: in vivo, 0.75 h; summary of the method: as §8
[13] = Toxicity in mouse assessed as effect on water intake at 100 mg/kg, po measured after 45 mins; type: organism-based; conditions: in vivo, 0.75 h; summary of the method: as §8
[14] = Toxicity in mouse assessed as effect on eye colour at 100 mg/kg, po measured after 45 mins; type: organism-based; conditions: in vivo, 0.75 h; summary of the method: as §8
Plasmodium berghei = assay: Antimalarial activity against Plasmodium berghei ANKA infected in mouse model of malaria assessed as reduction in parasite infection by measuring median survival at 100 mg/kg, po; type: functional
Plasmodium falciparum [15] = assay: Binding affinity to Plasmodium falciparum GAP50 assessed as association constant by SPR analysis
Summary of the method: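 SPR: GAP50 at 50 μg/ml in 10 mM acetate pH 4.5 was immobilised on a CM5 chip by EDC/NHS coupling. Analytes were run in 5% DMSO/PBS at 30 μl/min, with 60 s association and 120 s dissociation. The chip was regenerated with 10 mM glycine pH 3.0 for 30 s. Fits used a 1:1 Langmuir model.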

Plasmodium falciparum [16] = assay: Antiplasmodial activity against chloroquine resistant schizont stage Plasmodium falciparum INDO infected in human erythrocytes assessed as prevention of schizont rupture at 5.62 uM incubated for 4 hrs by time-kill kinetics based FACS analysis; type: functional, organism-based; conditions: Erythrocyte; summary of the method: as §4
Plasmodium falciparum [17] = assay: Antiplasmodial activity against chloroquine resistant ring stage Plasmodium falciparum INDO infected in human erythrocytes assessed as reduction in parasitemia at 1.79 uM incubated for 12 hrs by time-kill kinetics based FACS analysis relative to control; type: functional, Erythrocyte; set-up: scale not given: the % may be the effect or the level left; summary of the method: as §3
Plasmodium falciparum [18] = assay: Antiplasmodial activity against chloroquine resistant schizont stage Plasmodium falciparum INDO infected in human erythrocytes assessed as decrease in parasitemia at 4.30 uM incubated for 4 hrs by time-kill kinetics based FACS analysis; type: functional, organism-based; conditions: Erythrocyte, dose 4.3 µM; summary of the method: as §4
Plasmodium falciparum [19] = assay: Antagonistic antiplasmodial activity against multidrug-resistant Plasmodium falciparum Cam3.1R539T infected in human erythrocytes at 8 times IC50 concentration incubated for 72 hrs in presence of mefloquine by SYBR green I staining based fluorescence assay; type: functional, organism-based; conditions: Erythrocyte; summary of the method: as §7
Plasmodium falciparum [20] = assay: Additive antiplasmodial activity against multidrug-resistant Plasmodium falciparum Cam3.1R539T infected in human erythrocytes at 8 times IC50 concentration incubated for 72 hrs in presence of pyrimethamine by SYBR green I staining based fluorescence assay; type: functional, organism-based; conditions: Erythrocyte; summary of the method: as §7
Plasmodium falciparum [21] = assay: Antiplasmodial activity against chloroquine resistant schizont stage Plasmodium falciparum INDO infected in human erythrocytes assessed as prevention of schizont rupture at 4.30 uM incubated for 4 hrs by time-kill kinetics based FACS analysis; type: functional, organism-based; conditions: Erythrocyte, dose 4.3 µM; summary of the method: as §4

Compound `Clc1ccc2c(N3CCN(CCCn4nnc(-c5ccc(Br)cc5)n4)CC3)ccnc2c1` has an IC50 (Plasmodium falciparum [1]) of 2250 nM, an IC50 (Plasmodium falciparum [2]) of 1850 nM and an IC50 (Plasmodium falciparum [3]) of 2270 nM. For the same compound, the IC50 (Plasmodium falciparum [4]) was 1500 nM, the Activity (Plasmodium falciparum [5]) was about 22% and the Activity (Plasmodium falciparum [6]) was “Active”. For the same compound, the Activity (Plasmodium falciparum [7]) was “Active”, the Activity (Plasmodium falciparum [8]) was “inactive” and the Activity (Plasmodium falciparum [9]) was “inactive”. The Activity (Plasmodium falciparum [10]) was “Active”, the Activity [11] was “Non-Toxic” and the Activity [12] was “Non-Toxic”. The Activity [13] was “Non-Toxic”, the Activity [14] was “Non-Toxic” and the Survival (Plasmodium berghei) was 28 days. The Ka (Plasmodium falciparum [15]) was 2610 M⁻¹ s⁻¹ and the Activity (Plasmodium falciparum [16]) was “Active”.

Work on `O=C(Cn1nnc(-c2cccc([N+](=O)[O-])c2)n1)N1CCN(c2ccnc3cc(Cl)ccc23)CC1` yielded an IC50 (Plasmodium falciparum [1]) of 1790 nM, an IC50 (Plasmodium falciparum [2]) of 2230 nM and an IC50 (Plasmodium falciparum [3]) of 7510 nM. For the same compound, the IC50 (Plasmodium falciparum [4]) was 7100 nM, the Activity (Plasmodium falciparum [17]) was about 22% and the Activity (Plasmodium falciparum [18]) was “Active”. For the same compound, the Activity (Plasmodium falciparum [8]) was “Active”, the Activity (Plasmodium falciparum [9]) was “inactive” and the Activity (Plasmodium falciparum [19]) was “Active”. The Activity (Plasmodium falciparum [20]) was “Active”, the Activity [11] was “Non-Toxic” and the Activity [12] was “Non-Toxic”. For the same compound, the Activity [13] was “Non-Toxic”, the Activity [14] was “Non-Toxic” and the Survival (Plasmodium berghei) was 22 days. For the same compound, the Ka (Plasmodium falciparum [15]) was 1920 M⁻¹ s⁻¹ and the Activity (Plasmodium falciparum [21]) was “inactive”.

From ChEMBL document CHEMBL5335820, “Novel quinolinepiperazinyl-aryltetrazoles targeting the blood stage of Plasmodium falciparum” (RSC Med Chem, 2024)
